# Data taken from paper PMC6039207 (Clinical and Translational Science, 2018).
# Marks after values point to notes of the source that are not given here.
# Tests used:
# [1] = behavioral evaluations; format: in vivo, human
# [2] = biological target: T1, FAAH (Homo sapiens, UniProt O00519); experiment: FAAH activity in leukocytes; format: in vivo
# T1 sequence (O00519 1-579): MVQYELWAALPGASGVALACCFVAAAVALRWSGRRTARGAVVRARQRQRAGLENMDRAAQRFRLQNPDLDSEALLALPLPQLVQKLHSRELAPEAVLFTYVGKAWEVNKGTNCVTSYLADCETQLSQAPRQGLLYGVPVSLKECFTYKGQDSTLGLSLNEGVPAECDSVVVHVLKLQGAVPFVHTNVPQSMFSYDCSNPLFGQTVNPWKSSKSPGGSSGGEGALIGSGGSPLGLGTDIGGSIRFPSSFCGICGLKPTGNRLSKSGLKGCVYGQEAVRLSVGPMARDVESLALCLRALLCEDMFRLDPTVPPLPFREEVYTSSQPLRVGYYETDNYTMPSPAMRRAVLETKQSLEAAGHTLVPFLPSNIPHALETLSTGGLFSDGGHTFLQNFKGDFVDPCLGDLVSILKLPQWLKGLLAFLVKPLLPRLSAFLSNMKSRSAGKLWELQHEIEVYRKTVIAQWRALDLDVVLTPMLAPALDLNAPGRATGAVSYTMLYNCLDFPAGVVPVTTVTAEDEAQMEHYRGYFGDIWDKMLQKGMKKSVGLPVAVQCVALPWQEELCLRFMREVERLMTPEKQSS
# Method in brief: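 Leukocyte FAAH activity was assayed in healthy volunteers dosed orally once daily for 10 days (10–100 mg cohorts, placebo controls). It was expressed as percent of predose activity. Sampling ran 0–24 h postdose on day 1 and 0–96 h after the day-10 dose. In the PET study, leukocytes were also sampled at scan midpoint, about 4 h 45 min postdose.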
# [3] = JNJ-42165279 plasma and urine pharmacokinetics, MAD study; format: in vivo, human
# Method in brief: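 Plasma and urine samples were taken from healthy volunteers given oral test compound once daily for 10 days (10–100 mg cohorts). Plasma was assayed by validated LC/MS/MS, with profiles over 0–24 h on day 1 and 0–96 h on day 10. PK parameters came from noncompartmental analysis. Accumulation ratios compared day 10 with day 1.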
# [4] = tested on: FAAH; conditions: cited from earlier work
# [5] = tested on: CSF FAA (AA, AEA, OEA); experiment: FAA concentrations in CSF; format: in vivo, human; conditions: for AEA concentration in cerebrospinal fluid / OEA concentration in cerebrospinal fluid / AA concentration in cerebrospinal fluid: young male volunteers, mean (SD)
# Method in brief: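 CSF sampled in the double-blind, placebo-controlled multiple-ascending-dose study in healthy volunteers. Oral test compound or placebo was given once daily for 10 days: 10, 25 or 75 mg in young men, 100 mg in young women, 100 mg in elderly subjects. AEA, OEA and arachidonic acid were measured predose and after 6–7 days of dosing. Values were expressed against predose or baseline.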
# [6] = treatment-emergent adverse events and safety, MAD study; format: in vivo, human; conditions: MAD and PET studies
# Method in brief: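 Safety covered treatment-emergent adverse events, physical examinations, laboratory tests, 12-lead ECG and vital signs. Subjects were healthy volunteers on 10 days of once-daily oral test compound (10–100 mg) or placebo, double-blind and randomized, six active and two placebo per cohort.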
# [7] = plasma protein binding; format: in vitro ADME; conditions: humans, estimated
# [8] = biological target: T2, brain FAAH (Homo sapiens, UniProt O00519); experiment: brain FAAH occupancy by PET with [11C]MK3168; format: in vivo
# T2 sequence (O00519 1-579): T1 sequence (O00519 1-579)
# Method in brief: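 Healthy men were scanned by PET with [11C]MK3168 at baseline. In Part 2, scans followed single oral doses (2.5–100 mg range, adaptive; tracer injected 1 h postdose), with repeat doses at least 1 week apart. In Part 3, scans were 24 h after a single dose and 24 h after the last of 7 daily doses. Occupancy came from two-tissue compartment VT, baseline versus treatment.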
# [9] = JNJ-42165279 concentration in CSF, MAD study; format: in vivo, human; conditions: after 7 days
# Method in brief: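 Test compound in CSF was quantified by a validated LC/MS/MS method after 7 days of once-daily oral dosing in healthy volunteers: 10 mg young men, 25 mg young men, and 100 mg elderly (men only). Values were related to plasma concentrations at Cmax on day 10.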
# [10] = tested on: plasma FAA (AEA, OEA, PEA); experiment: FAA concentrations in plasma; format: in vivo, human
# Method in brief: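 Plasma AEA, OEA and PEA were followed in healthy volunteers given oral test compound (10–100 mg) or placebo once daily for 10 days, six active and two placebo per cohort. Concentration–time profiles were taken on day 1 (0–24 h postdose) and day 10 (0–96 h postdose). Mean peak values were compared with mean peak placebo values.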
# [11] = tested on: WBC FAAH; conditions: 4 mg once-daily dose more than sufficient; cited from earlier work
# [12] = patients with osteoarthritis; cited from earlier work
# [13] = [11C]MK3168 radiometabolite analysis and brain uptake; format: in vivo, human; conditions: for standardized uptake value (SUV), gray matter regions / tracer uptake in gray matter regions: baseline
# Method in brief: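 In healthy men, the tracer was given as a slow IV bolus (356 ± 57MBq; molar activity 111 ± 67 GBq/μmol), synchronized with a 90-min list-mode PET/CT acquisition after low-dose CT for attenuation correction. Discrete arterial samples at each scan measured parent tracer and radiometabolites as the input function. Brain time-activity curves came from MRI-coregistered, template-based regions.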
# [14] = tested on: human FAAH; conditions: cited from earlier work
# [15] = single clinical doses, healthy volunteers; cited from earlier work
# [16] = ∼24 h after stopping the 10 mg dosing
# [17] = day 10 vs day 1, doses 10–100 mg, range across cohorts
# [18] = Predose (baseline), 10 mg cohort
# [19] = Predose (baseline), 25 mg cohort
# [20] = Predose (baseline), 75 mg cohort
smiles,measurement,setting,value
O=C(Nc1cnccc1Cl)N1CCN(Cc2ccc3c(c2)OC(F)(F)O3)CC1 [JNJ‐42165279],quality of working memory (QWM),"[1]; 100 mg, elderly volunteers, P ≤ 0.05, 4 h postdose days 1, 6, 10",significant negative treatment effect
same,ARCI-53 report,"[1]; 100 mg, women of nonchild-bearing potential",slight similarity to sedatives and dissimilarity to stimulants
same,"treatment effect on tapping, tracking, and postural stability",[1]; MAD study,No treatment effects were observed
same,ARCI-53: experiences similar to marijuana or hallucinogens,[1]; all groups,no groups reported experiences similar to marijuana or hallucinogens
same,"FAAH activity remaining in leukocytes, mean trough","[2]; relative to predose values, after a single dose, 10–100 mg dose range",7.85–10.4%
same,FAAH activity recovered in leukocytes,[2]; [16],~50%
same,estimated accumulation ratio for AUC,[3]; [17],144–337%
same,estimated accumulation ratio for Cmax,[3]; [17],98–156%
same,terminal half-life,[3]; in vivo,8 to 14 h
same,Mean plasma half-life,"[3]; range of cohort means, 10–100 mg QD",8.14 to 14.1 h
same,affinity for human over rat FAAH,[4],much higher affinity
same,increase of mean CSF AEA concentration relative to predose,[5]; 10 mg daily for 7 days,~45 fold
same,increase of mean CSF OEA concentration relative to predose,[5]; 10 mg daily for 7 days,~6.6 fold
same,increase of mean CSF AEA concentration relative to predose,[5]; 25 mg daily for 7 days,~41 fold
same,increase of mean CSF OEA concentration relative to predose,[5]; 25 mg daily for 7 days,~5.8 fold
same,increase of mean CSF AEA concentration relative to predose,[5]; 75 mg daily for 7 days,~77 fold
same,increase of mean CSF OEA concentration relative to predose,[5]; 75 mg daily for 7 days,~7.4 fold
same,AEA concentration in cerebrospinal fluid,"[5]; Day 7, 10 mg daily",12.6 (4.86)
same,OEA concentration in cerebrospinal fluid,"[5]; Day 7, 10 mg daily",139 (42.0)
same,AA concentration in cerebrospinal fluid,"[5]; Day 7, 25 mg daily, n=5",1.44 (0.52) ^b
same,AEA concentration in cerebrospinal fluid,"[5]; Day 7, 25 mg daily, n=5",21.24 (7.39) ^b
same,OEA concentration in cerebrospinal fluid,"[5]; Day 7, 25 mg daily, n=5",116.81 (26.07) ^b
same,AA concentration in cerebrospinal fluid,"[5]; Day 7, 75 mg daily, n=5",1.81 (0.72) ^b
same,AEA concentration in cerebrospinal fluid,"[5]; Day 7, 75 mg daily, n=5",28.88 (9.52) ^b
same,OEA concentration in cerebrospinal fluid,"[5]; Day 7, 75 mg daily, n=5",150.24 (34.64) ^b
same,AEA concentration in cerebrospinal fluid,[5]; [18],0.28 (0.31)
same,OEA concentration in cerebrospinal fluid,[5]; [18],21.2 (5.33)
same,AA concentration in cerebrospinal fluid,[5]; [19],1.85 (0.52)
same,AEA concentration in cerebrospinal fluid,[5]; [19],0.52 (0.16)
same,OEA concentration in cerebrospinal fluid,[5]; [19],20.15 (10.19)
same,AA concentration in cerebrospinal fluid,[5]; [20],2.04 (0.86)
same,AEA concentration in cerebrospinal fluid,[5]; [20],0.38 (0.21)
same,OEA concentration in cerebrospinal fluid,[5]; [20],20.21 (8.25)
same,increase of AEA concentrations in CSF,[5]; after 7 days of dosing,40–70 fold
same,"deaths, serious or severe TEAEs, discontinuations due to TEAEs",[6],"No deaths, serious, or severe treatment emergent adverse event (TEAEs) or discontinuations due to TEAEs"
same,"vital signs, ECG parameters including QTc, physical examination",[6],no clinically significant treatment effects were observed
same,unbound fraction,[7],6.4–7.5%
same,occupancy of brain FAAH,[8]; 24 h after dosing with 10 mg,80–85%
same,FAAH occupancy at trough,[8]; after the first dose of 10 mg,> 80%
same,doses giving saturation of brain FAAH occupancy,[8]; in vivo,≥ 10 mg
same,brain FAAH occupancy,"[8]; single doses of 2.5 and 5 mg, at estimated Cmax","lesser, although appreciable, occupancy"
same,brain FAAH occupancy,"[8]; single doses of 10, 25, and 50 mg, at estimated Cmax",96–98%
same,brain FAAH occupancy,[8]; [16],≥ 80%
same,Mean concentration of JNJ-42165279 in CSF,[9]; cohort A (25 mg),8.95 ng/mL
same,Mean concentration of JNJ-42165279 in CSF,"[9]; cohort D, men only",31.8 ng/mL
same,Mean concentration of JNJ-42165279 in CSF,[9]; cohort E (10 mg),2.67 ng/mL
same,CSF concentration relative to plasma values at Cmax on day 10,[9]; slightly over,over 3%
same,doses with maximal effect on plasma AEA turnover,[10]; in vivo,≥ 75 mg
same,increase of plasma AEA levels,[10]; lowest dose tested in the MAD study (10 mg),≥ 10 fold
same,mean peak plasma AEA concentration versus mean peak placebo values,[10]; single doses 10–100 mg,5.5–10 fold
same,mean peak plasma OEA and PEA concentrations versus mean peak placebo,[10]; single doses 10–100 mg,4.3–5.6 fold
O=C(Nc1cccnn1)N1CCC(=Cc2cccc(Oc3ccc(C(F)(F)F)cn3)c2)CC1 [PF‐04457845],inhibition of WBC FAAH,[11],97%
same,effect on pain perception,[12],no effect on pain perception
CN(C)C(=O)[C@H]1C[C@@H]1c1ccc(-c2ncn(C)c2Sc2ccc(Cl)cn2)cc1 [[^11C]MK3168],"standardized uptake value (SUV), gray matter regions",[13]; at 20 min,~3.0
same,tracer uptake in gray matter regions,[13]; at 20 min,~15 kBq/cc
same,"standardized uptake value (SUV), gray matter regions",[13]; at 90 min,~2.0
same,tracer uptake in gray matter regions,[13]; at 90 min,~10 kBq/cc
same,parent tracer remaining in plasma,"[13]; baseline scans, 10 min postinjection",30–40%
same,elimination of tracer from plasma,"[13]; baseline scans, 60 min p.i.",almost complete elimination
same,IC50,[14],1 ± 0.6 nM
CCCCCCC(C)(C)c1cc(O)c2c(c1)OC(C)(C)C1CCC(=O)CC21 (stereo not shown) [nabilone],effect on cognitive performance,[15],notable impairment on cognitive performance
